# Data taken from ChEMBL document CHEMBL3102736, “Synthesis and evaluation of cytotoxic activities of new guanidines derived from carbazoles” (Bioorg Med Chem Lett, 2014).
# Activity calls are given as the source filed them. The calls are words filed in the database; no cut-off is given here.
# Key:
# DNA [1] = test: Binding affinity to calf thymus DNA at 10^-4 M by fluorescence assay; assay type: nucleic-acid assay; settings: Bos taurus
# Summary of the method: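 Fluorescence titration at 37 °C in 0.01 M Tris, pH 7.4. Compound working solution at 10^-4 M (diluted from a 10^-2 M DMSO stock); calf thymus DNA added at increasing levels across 25–100 µg/mL. Excitation at 290 nm, emission recorded over 330–390 nm.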
# DNA [2] = test: Binding affinity to calf thymus DNA at 10^-4 M by UV-Visible spectrophotometry; assay type: nucleic-acid assay; settings: Bos taurus
# Summary of the method: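 Compound working solution at 10^-4 M (diluted from DMSO stock in 0.01 M Tris) in Tris buffer (0.01 M, pH 7.4) at 37 °C. UV-Vis absorption spectra (230–500 nm) recorded without and with calf thymus DNA at a fixed 100 µg/mL.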
# HCT-116 [3] = test: Cytotoxicity against human HCT116 cells at 10^-6 M after 72 hrs by MTS assay; assay type: functional, cell-based
# Summary of the method: (§1)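 HCT116, MCF7 and PC3 cells grown in RPMI with 10% fetal calf serum and antibiotics under 5% CO2. Seeded at 650–2000 cells/well and dosed 24 h later at 10^-6 or 10^-5 M from DMSO (1% final). After 72 h, MTS added for 3 h at 37 °C, then A490 read. % inhibition = (1 − OD treated/OD control) × 100.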
# KB [4] = test: Cytotoxicity against human KB cells at 10^-6 M after 72 hrs by MTS assay; assay type: functional
# Summary of the method: (§2)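 KB and MRC5-SV2 cells grown in D-MEM with 10% fetal calf serum and antibiotics under 5% CO2. Seeded at 650–2000 cells/well and dosed 24 h later at 10^-6 or 10^-5 M from DMSO (1% final). After 72 h, MTS added for 3 h at 37 °C, then A490 read. % inhibition = (1 − OD treated/OD control) × 100.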
# MRC5 [5] = test: Cytotoxicity against human MRC5 cells at 10^-6 M after 72 hrs by MTS assay; assay type: functional, cell-based; summary of the method: as §2
# MCF7 [6] = test: Cytotoxicity against human MCF7 cells at 10^-5 M after 72 hrs by MTS assay; assay type: functional, cell-based; summary of the method: as §1
# MRC5 [7] = test: Cytotoxicity against human MRC5 cells at 10^-5 M after 72 hrs by MTS assay; assay type: functional, cell-based; summary of the method: as §2
# KB [8] = test: Cytotoxicity against human KB cells at 10^-5 M after 72 hrs by MTS assay; assay type: functional; summary of the method: as §2
# PC-3 [9] = test: Cytotoxicity against human PC3 cells at 10^-5 M after 72 hrs by MTS assay; assay type: functional, cell-based; summary of the method: as §1
# MCF7 [10] = test: Cytotoxicity against human MCF7 cells at 10^-6 M after 72 hrs by MTS assay; assay type: functional, cell-based; summary of the method: as §1
# PC-3 [11] = test: Cytotoxicity against human PC3 cells at 10^-6 M after 72 hrs by MTS assay; assay type: functional, cell-based; summary of the method: as §1
# HL-60 = test: Cytotoxicity against human HL60 cells after 72 hrs by MTS assay; assay type: functional, cell-based; settings: HL-60, 72 h
# Summary of the method: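 HL60 cells cultured in supplemented RPMI (10% fetal calf serum) under 5% CO2. Seeded at 650–2000 cells/well and treated 24 h later with compound from DMSO (1% final), 0.5 nM–10 µM. After 72 h, MTS added for 3 h at 37 °C, then A490 read. IC50 taken as 50% inhibition of proliferation; separate duplicate experiments.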
# HCT-116 [12] = test: Cytotoxicity against human HCT116 cells at 10^-5 M after 72 hrs by MTS assay; assay type: functional, cell-based; summary of the method: as §1
Activity (DNA [1]),Activity (DNA [2]),SMILES,Activity (HCT-116 [3]),inhibition at 1 µM (KB [4]) [%],Activity (MRC5 [5]),Activity (MCF7 [6]),Activity (MRC5 [7]),inhibition at 10 µM (KB [8]) [%],Activity (PC-3 [9]),Activity (MCF7 [10]),Activity (PC-3 [11]),IC50 (HL-60) [µM],Activity (HCT-116 [12])
Active,,CCCCN/C(N)=N/c1cc(C)c2[nH]c3ccc(Br)cc3c2c1C,,26,,,,100,,,,3.5,
Active,,CCCCN/C(N)=N/c1cc(C)c2[nH]c3ccccc3c2c1C,,5,,,,98,,,,,
Active,,CCCN/C(N)=N/c1cc(C)c2[nH]c3ccccc3c2c1C,,18,,,,91,,,,,

# The next lines start with the molecule.
SMILES,Activity (DNA [1]),Activity (DNA [2]),Activity (HCT-116 [3]),inhibition at 1 µM (KB [4]) [%],Activity (MRC5 [5]),Activity (MCF7 [6]),Activity (MRC5 [7]),inhibition at 10 µM (KB [8]) [%],Activity (PC-3 [9]),Activity (MCF7 [10]),Activity (PC-3 [11]),IC50 (HL-60) [µM],Activity (HCT-116 [12])
CCC(CC)N/C(N)=N/c1cc(C)c2[nH]c3ccc(Br)cc3c2c1C,Active,Active,inactive,15,inactive,Active,Active,100,Active,inactive,inactive,3.1,Active
Cc1cc(/N=C(\N)NC(C)(C)C)c(C)c2c1[nH]c1ccc(Br)cc12,Active,,,16,,,,100,,,,4,
CCOC(=O)Oc1ccc2[nH]c3c(C)cc(N=C(N)N)c(C)c3c2c1,,,,0,,,,73,,,,,
